# Autophagy HCS: modulators of autophagy; calls only at 10 µM (by protocol); MEF GFP-LC3 puncta imaging; test concentration mostly 10 µM; 190,000 tested, 0.98% active; AID 463193;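 active = percentage of spot-positive cells more than 3 SD above its plate mean, without a fluorescence outlier flag or 80% toxicity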;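 also: spot-positive cell cutoff set from DMSO-treated cells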
# L major viab: Leishmania major promastigote growth inhibition | AID 1063 | Leishmania major promastigotes, resazurin fluorescence viability | inhibition, % at 10 µM | 200,000 tested, 9% active; in the data active = inhibition above about 50%;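 also: promastigotes grown with compound for 44 hours at 28 °C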
# HCT116 PTEN-null: growth suppressors of cells with PTEN tumor suppressor deletion. HCT116 PTEN-null viability, CellTiter-Glo, 60 h; active compounds read low. viability, % at 10 µM. 140,000 tested, 1.2% active;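 active = viability at or below a set limit, 4 SD under the median of all tested compounds, cut at about 3.7% in these data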;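 also: PTEN knockout HCT116 line with beta catenin targeted HCT116 as companion control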
# HCT116 bCat-KO: beta-catenin-lacking colon tumor cell growth suppression; HCT116 beta-catenin knockout viability, CellTiter-Glo, 60 h; active compounds read low; viability, % at 10 µM; 140,000 tested, 1.5% active; AID 818;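 active = viability at or under a set limit, the compound median less 4 SD, cut at about 6% in these data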;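 also: 0% = Hyamine 1622 control at 20 µM and 100% = untreated cell control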
# Dynein transport: dynein cargo transport inhibition | 3617.4 mouse cells, GR-EGFP nuclear translocation imaging; test concentration mostly 20 µM; stimulated with dexamethasone, 1 µM; active compounds read low | z-score, hits read low | 220,000 tested, 0.47% active | AID 1381;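 active = plate z-score of nuclear minus cytoplasmic receptor signal below a set negative limit, without overly bright fluorescence or cell loss, cut at about -3.5 in these data, passing the limit was not always enough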;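 also: z-score of nuclear minus cytoplasmic ring GR-EGFP intensity difference per well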
#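 Buffer or medium: Induction medium lacking tetracycline, stripped serum | Also added: Dexamethasone agonist, 1.0 µM final, for 30 min | Timing: 48 h induction, 1 h compound, 30 min dex at 37 °C | Detection: Formaldehyde fixation, Hoechst nuclear stain, 10x automated fluorescence imaging | Measure: Nuclear versus cytoplasmic GR-EGFP signal, averaged per well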
# Starred values were filed as active, the others as inactive; i = inactive; · = no result given; + = active, no number. Hits are enriched below; roughly 9.2% of the tested compounds scored in any of these assays.
SMILES,Autophagy HCS,L major viab,HCT116 PTEN-null,HCT116 bCat-KO,Dynein transport
Cn1c(=O)n(C)c2cc(NC(=O)CCl)ccc21,i,27,5,8,-2.9
COc1ccc2c(CC(=O)Nc3ccc(OC)c(NS(=O)(=O)c4ccc(F)cc4)c3)coc2c1,i,57*,84,94,1.3
CCOc1ccc(NC(=S)N(CCc2c(C)[nH]c3ccc(C)cc23)Cc2cccnc2)cc1,i,100*,82,88,-0.85
Cc1cc(C)cc(NC(=O)c2c(C)nc3ccccn23)c1,i,-4,·,·,-0.33
Cc1[nH]c2ccccc2c1/C=N/Nc1nc(N2CCCCC2)nc(N2CCCCC2)n1,i,77*,81,78,0.93
CCOC(=O)C(=NCCCN1CCOCC1)NNc1cccc(C(F)(F)F)c1,i,11,·,·,0.37
O=C(CCCn1cnc([N+](=O)[O-])n1)Nc1ccc(Cl)c(Cl)c1,i,97*,72,78,-0.75
COc1ccc(-n2nnnc2-c2cn(C)nc2C(F)(F)F)cc1,i,-7,94,93,·
c1ccc(-n2nnnc2Sc2ncnc3sc4c(c23)CCCC4)cc1,i,-3,4,4.5*,-2.6
CCc1ccc(OCC(=O)N(C)C)c(Br)c1,+,-3,78,95,-0.64
O=C1/C(=C/c2cccnc2)CCC/C1=C\c1cccnc1,i,100*,1.1*,1.9*,-0.23
Cc1ccccc1Cn1cc(NC(=O)c2nn(C)cc2Cl)cn1,i,-2,91,92,1
CCN(Cc1ccccc1)S(=O)(=O)c1cc(C(=O)NCC2CCCCC2)ccc1OC,i,98*,55,47,0.83
COc1ccc(S(=O)(=O)Nc2ccc3c(c2)OCO3)cc1OC,i,0,73,97,0.73
O=C(Nc1ccc2oc(-c3ccccc3Cl)nc2c1)c1ncn[nH]1,i,94*,99,88,0.29
COc1ccc(-c2nnn(CC(=O)N(CCCO)C(C(=O)NC3CCCC3)c3ccc(F)cc3)n2)cc1 (stereo not given),i,-2,·,·,-0.37
Cn1c(=O)[nH]c2ncccc21,·,·,·,·,0.062
CN(C(=O)COC(=O)c1nc(-c2ccccc2)n(-c2ccccc2)n1)C1CCS(=O)(=O)C1 (stereo not given),i,-5,92,100,-0.49
COc1cc(C2C3C(=O)N(Cc4ccccc4)C(=O)C3ON2c2ccccc2)cc(OC)c1OC (stereo not given),i,-1,69,44,2.7
O=C(Cn1nc(-c2ccc3c(c2)OCCO3)ccc1=O)Nc1cccc(NC(=O)c2ccccn2)c1,i,-7,·,·,0.26
O=C(/C=C/c1ccc(Cl)cc1Cl)c1nc2ccccc2[nH]1,i,99*,23,16,-1
O=C(O)C1CCCCC1C(=O)NCc1ccc(Cl)c(Cl)c1 (stereo not given),i,4,·,·,1.9
COc1ccc(OC)c(Nc2nc(-c3sc(NC(=O)CC(C)C)nc3C)cs2)c1,i,81*,49,62,-0.19
CC(C(=O)NC1CCCCC1)N1CCN(C)CC1 (stereo not given),·,·,·,·,-0.085
COc1cc(CNCCO)ccc1OC1CCCC1,i,36,108,115,0.82
SMILES,Autophagy HCS,L major viab,HCT116 PTEN-null,HCT116 bCat-KO,Dynein transport
CCOC(=O)C(C)/C(C)=N/NC(=O)CCC(=O)Nc1cc(C)ccc1C (stereo not given),i,-4,·,·,0.87
CC(C)C1CC(CCNCc2ccc3c(c2)OCO3)(c2ccccc2)CCO1 (stereo not given),·,·,·,·,1.3
O=C(N/N=C/C=C/c1ccccc1)NC1CCCCC1,+,2,·,·,0.37
COc1ccc(CCNC(=O)CSc2nnc(-c3ccccc3)c3ccccc23)cc1OC,i,10,94,76,-0.54
O=c1ccn(Cc2ccccc2)c(=O)n1Cc1ccccc1,i,5,87,92,-0.59
CCCn1cc(CN2CCCC(C(=O)c3cccc(OC(C)C)c3)C2)c(C)n1 (stereo not given),i,74*,·,·,-0.99
Cc1cc2c3c(c1)C1(C(=O)N3C(C)(C)CC2C)C(C#N)=C(N)Oc2cc(O)ccc21 (stereo not given),i,100*,71,74,-0.039
CN(C)C=NC(=O)c1cc(C(=O)c2ccccc2)c[nH]1,i,0,·,·,-1
Clc1ccc(C(c2nnnn2CCc2ccccc2)N2CCSCC2)cc1 (stereo not given),i,26,80,75,-0.59
COc1ccc(NC(=O)C(Sc2nnc(-c3ccncc3)n2-c2ccccc2C)c2ccccc2)cc1Cl (stereo not given),i,99*,61,61,-0.46
Cn1c(=O)[nH]c(=O)c2c1nc(N(CCO)Cc1ccccc1)n2CCCc1ccccc1,i,30,83,90,-0.061
CCCCCOC(=O)c1c(N)n(CCOC)c2nc3ccccc3nc12,i,100*,74,69,-0.88
O=c1[nH]c(=O)n([C@H]2C[C@H](O)[C@@H](CO)O2)cc1C(F)(F)F,+,-1,71,66,-0.63
Cc1ccc(CSCC(=O)N2CCN(Cc3ccc4c(c3)OCO4)CC2)cc1,i,59*,100,100,-0.72
N#Cc1nc(COc2ccccc2)oc1NCCN1CCOCC1,i,4,88,102,-1.1
[O-]/C(=C(\C(=S)Nc1ccc(SC(F)F)cc1)[n+]1ccccc1)c1ccc(Cl)cc1Cl,i,84*,·,·,-0.3
O=C(CCCN1C(=O)c2cccc3cccc(c23)C1=O)N1CCN(c2ccc(F)cc2)CC1,i,58*,·,·,0.12
CC(C)N1CCC(N2CCN(Cc3ccc(Oc4ncccn4)cc3)CC2CCO)CC1 (stereo not given),·,·,·,·,0.36
COC(=O)c1ccccc1OCCOc1ccccc1C(=O)OC,i,-4,85,90,-1.3
Cc1cccc(C)c1Nc1nnc(SCc2cn3cccc(C)c3n2)s1,i,0,90,86,-0.5
O=C(COC(=O)C1CC(=O)N(Cc2ccccc2)C1)Nc1ccc(Cl)cc1F (stereo not given),i,0,·,·,0.057
CC(C)C(=O)Nc1ccc([N+](=O)[O-])cc1Br,i,-5,87,103,0.65
CCOc1ccc(NC(=S)N(CCc2c(C)[nH]c3ccc(C)cc23)Cc2ccco2)cc1,i,73*,65,58,2
CN(C)c1ccc(N=Nc2nc3ccccc3n2C)cc1,·,·,·,·,0.26
CC1CCN(CCOCCSc2ccc(Cl)cc2)CC1,i,93*,·,·,-1.4
Cc1cccc(C(C)(C)C)c1OCCCCN1CCCC1,i,100*,64,79,-0.89
CCOC(=O)CNC(c1ccccc1)c1cc(Br)ccc1NC(=O)OCC (stereo not given),i,54*,79,73,-0.71
c1ccc(Cn2c(CN3CCCC3)nc3ccccc32)cc1,i,4,88,82,0.077
Fc1ccccc1Cn1c2[n+](c3ccc(C(F)(F)F)cc31)CCCCC2,i,14,·,·,-0.84
CN(C)CCOCCOc1ccc(Cl)cc1Br,i,93*,·,·,2.4

# Screening data deposited in PubChem by several laboratories.
